Data taken from ChEMBL document CHEMBL3992547, “Antimicrobial activity of rhodanine-3-acetic acid derivatives” (Bioorg Med Chem, 2017).
In brackets after ≈: the same amount, converted by molar mass. Activity calls are given as the source filed them. The rule behind the calls is not given here.

Key:
[1] = tested on: Nakaseomyces glabratus; test: Antifungal activity against Candida glabrata 20/I after 24 hrs by microdilution broth assay; format: functional
Method in brief: (§1)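 Broth microdilution per CLSI M27-A3 and M38-A2 in RPMI 1640 with glutamine, buffered to pH 7.0 with MOPS. Compounds are diluted in DMSO. Final inoculum is 5 × 10³ CFU/mL for yeasts and 0.5–5 × 10⁴ CFU/mL for moulds. Plates are incubated in the dark at 35 °C in humid air and read visually and/or at 540 nm after 24 and 48 h. MIC is ≥80% growth reduction (IC₈₀) for yeasts and ≥50% (IC₅₀) for filamentous fungi.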

[2] = tested on: Staphylococcus aureus; test: Antibacterial activity against methicillin-resistant Staphylococcus aureus H 5996/08 incubated for 48 hrs under dark condition by microdilution broth assay; format: functional; details: H 5996/08, 48 h
Method in brief: (§2)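 Microdilution broth method modified per M07-A07, in Mueller-Hinton broth adjusted to pH 7.4 (±0.2). Inoculum made in sterile water to 0.5 McFarland (1.5 × 10⁸ CFU/mL). Plates incubated in the dark at 35 °C in a humid atmosphere, with reads at 24 and 48 h. MIC taken as at least 95% growth reduction (IC₉₅) versus control.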

[3] = tested on: Pichia kudriavzevii; test: Antifungal activity against Candida krusei E28 after 24 to 48 hrs hrs by microdilution broth assay; format: functional; method in brief: as §1
[4] = Solubility of the compound in Sula's semisynthetic medium up to 1 mM; format: physicochemical
[5] = tested on: Escherichia coli; test: Antibacterial activity against Escherichia coli CCM 4517 incubated for 24 hrs under dark condition by microdilution broth assay; format: functional; details: CCM 4517, 24 h
Method in brief: (§3)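 Broth microdilution per M07-A07, modified, in Mueller-Hinton broth adjusted to pH 7.4 (±0.2). Inoculum is prepared in sterile water to McFarland 0.5 (1.5 × 10⁸ CFU/mL). Plates are incubated in the dark at 35 °C in humid air. MIC is read after 24 and 48 h as at least 95% growth reduction versus control (IC₉₅).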

[6] = tested on: Pseudomonas aeruginosa; test: Antibacterial activity against Pseudomonas aeruginosa CCM 1961 up to 500 uM incubated for 24 to 48 hrs under dark condition by microdilution broth assay; format: functional; method in brief: as §3
[7] = tested on: Mycobacterium kansasii; test: Antimycobacterial activity against Mycobacterium kansasii isolate 6509/96 after 14 days by micromethod; format: functional; details: isolate 6509/96, 336 h
[8] = tested on: Trichosporon asahii; test: Antifungal activity against Trichosporon asahii 1188 after 48 hrs by microdilution broth assay; format: functional; details: Trichosporon asahii, 1188, 48 h; method in brief: as §1
[9] = tested on: Mycobacterium kansasii; test: Antimycobacterial activity against Mycobacterium kansasii isolate 6509/96 after 21 days by micromethod; format: functional; details: isolate 6509/96, 504 h
[10] = tested on: Trichophyton mentagrophytes; test: Antifungal activity against Trichophyton mentagrophytes 445 after 72 hrs by microdilution broth assay; format: functional; details: Trichophyton mentagrophytes, 445, 72 h
Method in brief: (§4)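 Broth microdilution per CLSI M38-A2 in RPMI 1640 with glutamine, buffered to pH 7.0 with MOPS, with DMSO as diluent. Final inoculum is 0.5–5 × 10⁴ CFU/mL. Plates are incubated in the dark at 35 °C in humid air and read visually and/or at 540 nm after 72 and 120 h. MIC is at least 50% growth reduction versus control.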

[11] = tested on: Nakaseomyces glabratus; test: Antifungal activity against Candida glabrata 20/I after 48 hrs by microdilution broth assay; format: functional; method in brief: as §1
[12] = tested on: Staphylococcus aureus; test: Antibacterial activity against Staphylococcus aureus CCM 4516/08 incubated for 48 hrs under dark condition by microdilution broth assay; format: functional; details: CCM 4516/08, 48 h; method in brief: as §3
[13] = tested on: Mycobacterium kansasii; test: Antimycobacterial activity against Mycobacterium kansasii isolate 235/80 after 7 days by micromethod; format: functional; details: isolate 235/80, 168 h
[14] = tested on: Candida tropicalis; test: Antifungal activity against Candida tropicalis 156 after 48 hrs by microdilution broth assay; format: functional; details: Candida tropicalis, 156, 48 h; method in brief: as §1
[15] = tested on: Klebsiella pneumoniae; test: Antibacterial activity against Klebsiella pneumoniae D 11750/08 up to 500 uM incubated for 24 to 48 hrs under dark condition by microdilution broth assay; format: functional; method in brief: as §3
[16] = tested on: Mycobacterium tuberculosis; test: Antimycobacterial activity against Mycobacterium tuberculosis H37Rv 331/88 measured after 21 days by micromethod; format: functional; details: H37Rv 331/88, 504 h
[17] = tested on: Aspergillus fumigatus; test: Antifungal activity against Aspergillus fumigatus 231 after 48 hrs by microdilution broth assay; format: functional; details: Aspergillus fumigatus, 231, 48 h; method in brief: as §1
[18] = tested on: Staphylococcus epidermidis; test: Antibacterial activity against Staphylococcus epidermidis H 6966/08 incubated for 48 hrs under dark condition by microdilution broth assay; format: functional; details: H 6966/08, 48 h; method in brief: as §3
[19] = tested on: Aspergillus fumigatus; test: Antifungal activity against Aspergillus fumigatus 231 after 24 hrs by microdilution broth assay; format: functional; details: Aspergillus fumigatus, 231, 24 h; method in brief: as §1
[20] = tested on: Mycobacterium avium; test: Antimycobacterial activity against Mycobacterium avium 330/88 measured after 21 days by micromethod; format: functional; details: 330/88, 504 h
[21] = tested on: Klebsiella pneumoniae; test: Antibacterial activity against ESBL positive Klebsiella pneumoniae J 14368/08 up to 500 uM incubated for 24 to 48 hrs under dark condition by microdilution broth assay; format: functional; method in brief: as §3
[22] = tested on: Escherichia coli; test: Antibacterial activity against Escherichia coli CCM 4517 incubated for 48 hrs under dark condition by microdilution broth assay; format: functional; details: CCM 4517, 48 h; method in brief: as §3
[23] = tested on: Staphylococcus aureus; test: Antibacterial activity against methicillin-resistant Staphylococcus aureus H 5996/08 incubated for 24 hrs under dark condition by microdilution broth assay; format: functional; details: H 5996/08, 24 h; method in brief: as §2
[24] = tested on: Staphylococcus aureus; test: Antibacterial activity against Staphylococcus aureus CCM 4516/08 incubated for 24 hrs under dark condition by microdilution broth assay; format: functional; details: CCM 4516/08, 24 h; method in brief: as §3
[25] = tested on: Candida tropicalis; test: Antifungal activity against Candida tropicalis 156 after 24 hrs by microdilution broth assay; format: functional; details: Candida tropicalis, 156, 24 h; method in brief: as §1
[26] = tested on: Staphylococcus epidermidis; test: Antibacterial activity against Staphylococcus epidermidis H 6966/08 incubated for 24 hrs under dark condition by microdilution broth assay; format: functional; details: H 6966/08, 24 h; method in brief: as §3
[27] = tested on: Trichosporon asahii; test: Antifungal activity against Trichosporon asahii 1188 after 24 hrs by microdilution broth assay; format: functional; details: Trichosporon asahii, 1188, 24 h; method in brief: as §1
[28] = tested on: Mycobacterium tuberculosis; test: Antimycobacterial activity against Mycobacterium tuberculosis H37Rv 331/88 measured after 14 days by micromethod; format: functional; details: H37Rv 331/88, 336 h
[29] = tested on: Mycobacterium kansasii; test: Antimycobacterial activity against Mycobacterium kansasii isolate 6509/96 after 7 days by micromethod; format: functional; details: isolate 6509/96, 168 h
[30] = tested on: Mycobacterium kansasii; test: Antimycobacterial activity against Mycobacterium kansasii isolate 235/80 after 14 days by micromethod; format: functional; details: isolate 235/80, 336 h
[31] = tested on: Enterococcus; test: Antibacterial activity against Enterococcus sp. J 14365/08 incubated for 24 hrs under dark condition by microdilution broth assay; details: J 14365/08, 24 h
[32] = tested on: Candida albicans; test: Antifungal activity against Candida albicans ATCC 44859 after 24 hrs by microdilution broth assay; format: functional; details: ATCC 44859, 24 h; method in brief: as §1
[33] = tested on: Mycobacterium avium; test: Antimycobacterial activity against Mycobacterium avium 330/88 measured after 14 days by micromethod; format: functional; details: 330/88, 336 h
[34] = tested on: Trichophyton mentagrophytes; test: Antifungal activity against Trichophyton mentagrophytes 445 after 120 hrs by microdilution broth assay; format: functional; details: Trichophyton mentagrophytes, 445, 120 h; method in brief: as §4
[35] = tested on: Candida albicans; test: Antifungal activity against Candida albicans ATCC 44859 after 48 hrs by microdilution broth assay; format: functional; details: ATCC 44859, 48 h; method in brief: as §1
[36] = tested on: Lichtheimia corymbifera; test: Antifungal activity against Absidia corymbifera 272 after 24 to 48 hrs hrs by microdilution broth assay; format: functional; method in brief: as §1
[37] = tested on: Enterococcus; test: Antibacterial activity against Enterococcus sp. J 14365/08 incubated for 48 hrs under dark condition by microdilution broth assay; details: J 14365/08, 48 h
[38] = tested on: Mycobacterium kansasii; test: Antimycobacterial activity against Mycobacterium kansasii isolate 235/80 after 21 days by micromethod; format: functional; details: isolate 235/80, 504 h

SMILES	MIC80 [1]	MIC95 [2]	Activity [3]	solubility [4]	MIC95 [5]	Activity [6]	MIC [7]	MIC80 [8]	MIC [9]	MIC50 [10]	MIC80 [11]	MIC95 [12]	MIC [13]	MIC80 [14]	Activity [15]	MIC [16]	MIC50 [17]	MIC95 [18]	MIC50 [19]	MIC [20]	other results
O=C(O)CN1C(=O)/C(=C/c2ccc(O)cc2)SC1=S	> 500 µM	> 500 µM	inactive	Soluble	> 500 µM	inactive	1000 µM (≈ 295 µg/mL)	> 500 µM	1000 µM (≈ 295 µg/mL)	> 500 µM	> 500 µM	> 500 µM	1000 µM (≈ 295 µg/mL)	> 500 µM	inactive	1000 µM (≈ 295 µg/mL)	> 500 µM	500 µM (≈ 148 µg/mL)	> 500 µM	1000 µM (≈ 295 µg/mL)	Activity [21]: inactive; MIC95 [22]: > 500 µM; MIC95 [23]: 500 µM (≈ 148 µg/mL); MIC95 [24]: 500 µM (≈ 148 µg/mL); MIC80 [25]: > 500 µM; MIC95 [26]: 250 µM (≈ 73.8 µg/mL); MIC80 [27]: > 500 µM; MIC [28]: 1000 µM (≈ 295 µg/mL); MIC [29]: 1000 µM (≈ 295 µg/mL); MIC [30]: 1000 µM (≈ 295 µg/mL); MIC95 [31]: > 500 µM; MIC80 [32]: 500 µM (≈ 148 µg/mL); MIC [33]: 1000 µM (≈ 295 µg/mL); MIC50 [34]: > 500 µM; MIC80 [35]: 500 µM (≈ 148 µg/mL); Activity [36]: inactive; MIC95 [37]: > 500 µM; MIC [38]: 1000 µM (≈ 295 µg/mL)
O=C(CN1C(=O)CSC1=S)Oc1ccc(C(F)(F)F)cc1	500 µM (≈ 168 µg/mL)	62.5 µM (≈ 21 µg/mL)	inactive	Soluble	> 500 µM	inactive	1000 µM (≈ 335 µg/mL)	> 500 µM	1000 µM (≈ 335 µg/mL)	125 µM (≈ 41.9 µg/mL)	> 500 µM	62.5 µM (≈ 21 µg/mL)	1000 µM (≈ 335 µg/mL)	> 500 µM	inactive	1000 µM (≈ 335 µg/mL)	> 500 µM	62.5 µM (≈ 21 µg/mL)	> 500 µM	1000 µM (≈ 335 µg/mL)	Activity [21]: inactive; MIC95 [22]: > 500 µM; MIC95 [23]: 15.6 µM (≈ 5.24 µg/mL); MIC95 [24]: 15.6 µM (≈ 5.24 µg/mL); MIC80 [25]: > 500 µM; MIC95 [26]: 15.6 µM (≈ 5.24 µg/mL); MIC80 [27]: 500 µM (≈ 168 µg/mL); MIC [28]: 500 µM (≈ 168 µg/mL); MIC [29]: 1000 µM (≈ 335 µg/mL); MIC [30]: 1000 µM (≈ 335 µg/mL); MIC95 [31]: 15.6 µM (≈ 5.24 µg/mL); MIC80 [32]: > 500 µM; MIC [33]: 1000 µM (≈ 335 µg/mL); MIC50 [34]: 250 µM (≈ 83.8 µg/mL); MIC80 [35]: > 500 µM; Activity [36]: inactive; MIC95 [37]: 62.5 µM (≈ 21 µg/mL); MIC [38]: 1000 µM (≈ 335 µg/mL)
O=C(CN1C(=O)CSC1=S)Oc1ccc([N+](=O)[O-])cc1	> 500 µM	500 µM (≈ 156 µg/mL)	inactive	Soluble	> 500 µM	inactive	500 µM (≈ 156 µg/mL)	> 500 µM	500 µM (≈ 156 µg/mL)	125 µM (≈ 39 µg/mL)	> 500 µM	500 µM (≈ 156 µg/mL)	500 µM (≈ 156 µg/mL)	> 500 µM	inactive	500 µM (≈ 156 µg/mL)	> 500 µM	500 µM (≈ 156 µg/mL)	500 µM (≈ 156 µg/mL)	1000 µM (≈ 312 µg/mL)	Activity [21]: inactive; MIC95 [22]: > 500 µM; MIC95 [23]: 500 µM (≈ 156 µg/mL); MIC95 [24]: 250 µM (≈ 78.1 µg/mL); MIC80 [25]: > 500 µM; MIC95 [26]: 500 µM (≈ 156 µg/mL); MIC80 [27]: > 500 µM; MIC [28]: 500 µM (≈ 156 µg/mL); MIC [29]: 500 µM (≈ 156 µg/mL); MIC [30]: 500 µM (≈ 156 µg/mL); MIC95 [31]: 500 µM (≈ 156 µg/mL); MIC80 [32]: > 500 µM; MIC [33]: 1000 µM (≈ 312 µg/mL); MIC50 [34]: 250 µM (≈ 78.1 µg/mL); MIC80 [35]: > 500 µM; Activity [36]: inactive; MIC95 [37]: 500 µM (≈ 156 µg/mL); MIC [38]: 1000 µM (≈ 312 µg/mL)
